GRK2 aptamer HTS: compounds blocking aptamer binding on GRK2 – biochemical, human GRK2, bead flow cytometry, HTS, primary screen; Beta-adrenergic receptor kinase 1 (Homo sapiens), P25098; FAM-aptamer displacement from GRK2; inhibition of aptamer binding, % at 10 µM; actives 0.59% (n = 330,000); AID 488847, 2010;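 active means inhibition of aptamer binding above 40%, roughly 3 SD of noise, on plates passing a quality check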;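 further: median bead fluorescence of bound FAM aptamer so fluorescent compounds give negative values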
LMPTP inh: LMPTP phosphatase inhibitors, primary screen, biochemical, fluorescence intensity, uHTS; Low molecular weight phosphotyrosine protein phosphatase (Homo sapiens), P24666; recombinant LMPTP-A, OMFP fluorogenic substrate; inhibition, % at 20 µM; actives 0.22% (n = 360,000); AID 651560, 2012;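 active means compounds that cut the enzyme signal by at least half of the control window in the single-dose screen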;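 further: plate controls were DMSO wells with enzyme plus substrate for no effect and substrate without enzyme for full effect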
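Test system – LMPTP-A enzyme · Amount – LMPTP-A at 0.625 nM final in the reaction · Buffer or medium – Bis-Tris pH 6.0, DTT, detergent · Reagent – OMFP 400 µM · Doses – single 20 µM dose · Schedule – reaction 50 min, room temperature, dark · Detection – fluorescence intensity of OMFP turnover product · Evaluation – percent inhibition versus substrate-only and uninhibited controls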
STEP inh: STEP phosphatase inhibitors, primary screen, biochemical, fluorescence intensity, uHTS; recombinant STEP, OMFP fluorogenic substrate; inhibition, % at 20 µM; actives 0.25% (n = 360,000); AID 588621, 2011;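 active means inhibition at 20 µM, scaled per plate between control wells, above about 37%, limit read from the data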;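 further: 0% = DMSO with enzyme and substrate and 100% = substrate only without enzyme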
Target sequence (P54829 whole entry, looked up): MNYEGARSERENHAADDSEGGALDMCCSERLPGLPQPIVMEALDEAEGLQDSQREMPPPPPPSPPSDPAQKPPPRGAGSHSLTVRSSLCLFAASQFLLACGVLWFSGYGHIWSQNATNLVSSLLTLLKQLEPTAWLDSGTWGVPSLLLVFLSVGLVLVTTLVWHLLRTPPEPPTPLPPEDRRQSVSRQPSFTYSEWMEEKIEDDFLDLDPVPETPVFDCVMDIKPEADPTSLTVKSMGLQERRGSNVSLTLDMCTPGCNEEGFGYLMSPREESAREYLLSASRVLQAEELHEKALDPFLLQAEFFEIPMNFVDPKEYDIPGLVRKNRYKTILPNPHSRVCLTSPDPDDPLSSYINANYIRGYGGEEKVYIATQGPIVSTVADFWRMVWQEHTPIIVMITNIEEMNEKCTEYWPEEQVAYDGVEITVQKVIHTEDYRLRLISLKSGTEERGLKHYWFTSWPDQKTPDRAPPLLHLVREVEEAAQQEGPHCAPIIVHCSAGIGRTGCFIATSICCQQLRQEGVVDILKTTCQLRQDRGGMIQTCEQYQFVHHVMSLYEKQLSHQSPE
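material = STEP tyrosine phosphatase | reagent = fluorogenic phosphatase substrate OMFP at 25 µM final | doses = single compound dose of 20 µM, 1% DMSO final | schedule = 20 min reaction, room temperature, in the dark | measured by = fluorescence, 480/540 nm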
DNMT1 block: human DNMT1 methyltransferase inhibitors, primary screen, biochemical, molecular beacon, fluorescence, HinP1I cleavage, uHTS | actives 0.83% (n = 360,000) | inhibition (reported as % activation of signal), % at 10 µM | AID 588458, 2011; in the data active means inhibition above about 50%
Scp-1 inhibitor: Scp-1 phosphatase inhibitors, primary screen, biochemical, colorimetric, uHTS | Carboxy-terminal domain RNA polymerase II polypeptide A small phosphatase 1 (Homo … | Recombinant Scp1, phosphopeptide, malachite green phosphate absorbance | inhibition, % at 20 µM | actives 0.88% (n = 340,000) | AID 493091, 2011;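 active means inhibition above about 50% at 20 µM, limit read from the data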;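 further: plate controls were DMSO wells with enzyme for no effect and wells lacking enzyme for full effect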
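System: truncated SCP-1 phosphatase (76-261aa); medium: Tris acetate buffer pH 5.5 with MgCl2 and Tween-20; incubation: 45 min room-temperature reaction, 5 min colour, 30 min stabiliser; compound: single 20 µM dose, 1% DMSO; reagent: Phosphorylated 17-residue peptide substrate; read-out: % inhibition at 20 µM; technique: colorimetric free-phosphate detection, absorbance 630 nm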
SUMO1 PPI mod: modulators of SUMO1 protein-protein interactions, primary screen, biochemical, uHTS; Small ubiquitin-related modifier 1 (Homo sapiens), P63165; SUMO1 binding to a labelled peptide, TR-FRET, 1 h; inhibition, % at 20 µM; actives 0.33% (n = 360,000); AID 602429, 2012; in the data active means inhibition above about 37%
DNMT1 confirm: DNMT1 methyltransferase inhibitor retest, confirmation, biochemical, molecular beacon, fluorescence, single concentration; AID 602385, 2012; DNMT1 molecular beacon HinP1I cleavage; inhibition, % at 10 µM; shares compounds with DNMT1 block; actives 8% (n = 2,300);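 active means average inhibition of at least 30% in the single-concentration confirmation test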
Beacon interf: counter-screen for DNMT1 inhibitors: spectral interference; shares compounds with DNMT1 block; DNMT1 molecular beacon spectral interference counterscreen, fluorescence 485/520; activation (fluorescence interference), % at 10 µM; actives 1% (n = 2,300); AID 602387;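 active means activation of at least 30% at 10 µM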;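 further: DNMT1 catalytic domain with a HinP1I cleavage step and a FAM/dabcyl DNA beacon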
An asterisk follows results filed as active; / = not tested or not shown. Compounds with a hit are over-represented: about 2.1% of the library has one in this group of screens.

SMILES	GRK2 aptamer HTS	LMPTP inh	STEP inh	DNMT1 block	Scp-1 inhibitor	SUMO1 PPI mod	DNMT1 confirm	Beacon interf
O=C(O)c1cc(Cl)ccc1NC(=O)C1CCCO1 (stereo not drawn)	1	0	0	0	-2	-1	/	/
COc1ccc(COCC(O)CN2CCN(S(=O)(=O)c3c(F)cccc3F)CC2)cc1OC (stereo not drawn)	/	1	0	-1	-4	0	/	/
CCCC(=O)c1ccc(OCc2cn(CC(=O)c3ccc(O)cc3)nn2)cc1	/	-1	-1	52*	-5	0	3	-1
CC(=O)NC(c1ccccc1)c1nc(-c2cc(F)cc(F)c2)cs1 (stereo not drawn)	/	3	1	-1	/	1	/	/
N#CCCN1CCN(CCC#N)C1=S	/	-1	-1	0	-2	3	/	/
CCn1c(SCC(N)=O)nc2sc3c(c2c1=O)CCCC3	0	0	0	-2	-10	0	/	/
CC12CCC(=O)C=C1CCC1C2C(O)CC2(C)C1CCC2(O)C(=O)COC(=O)CCC1CCCC1 (stereo not drawn)	/	2	-1	-4	/	6	/	/
CC1=NN2C(=N)/C(=C\c3ccc(SCc4ccccc4)o3)C(=O)N=C2S1	0	3	5	64*	20	5	3	2
Cc1ccc(C)c(SCC(=O)NC(=O)NC2CCCC2)c1	13	1	-1	74*	-1	-2	2	3
CCOC(=O)N1CCN(C(=O)CSc2nc(=O)n3ccccc3n2)CC1	3	0	-1	1	-4	-5	/	/
O=C(CSc1nc2c(sc3ccccc32)c(=O)n1CCc1ccccc1)NCc1ccco1	2	-1	2	65*	5	0	3	-4
O=C(CN1C(=O)/C(=C\c2ccco2)SC1=S)Nc1ccc(O)cc1C(=O)O	16	44	80*	90*	57*	87*	14	1
CCC1CCCCN1C(=O)COc1ccc(S(=O)(=O)N2CCOCC2)cc1Cl (stereo not drawn)	0	-1	3	6	7	0	/	/
CC(C)Cn1c(N)c(C(=O)NCCN2CCOCC2)c2nc3ccccc3nc21	3	2	4	-15	-10	-15	/	/
CCN(CC)S(=O)(=O)c1ccc(-c2nnc(SCC(=O)N3CCc4ccccc43)o2)cc1	2	-3	2	54*	-5	-5	1	-2
NC(=O)c1ccc(NC(=O)COC(=O)CCC2CCCC2)cc1	/	-1	1	3	/	3	/	/
Cc1ccc(-c2nc(C(=O)NCCCN(C)C)cc3c2[nH]c2ccccc23)cc1	0	3	0	56*	-2	3	0	-2
COC(=O)C1=CN(c2ccc(Oc3ccccc3)cc2)C(N)=C(C#N)C1c1ccccc1 (stereo not drawn)	/	4	/	/	/	-1	/	/
Cc1ccc(OCC(=O)Nc2nnc(S(=O)(=O)N3CCC(C)CC3)s2)cc1	8	7	2	58*	3	3	-1	-3
S=c1[nH]nc(-c2n[nH]c3c2CCC3)n1/N=C/C=C/c1ccco1	2	1	6	51*	-4	23	6	6
Cc1ccc(NC(=O)CSc2ncccc2C(=O)Oc2cccc([N+](=O)[O-])c2)cc1Cl	13	44	24	53*	41	6	4	-1

Screening results from PubChem BioAssay.
